Experimental data: ChEMBL document CHEMBL1144702, “Synthesis and structure-activity relationship studies on tryprostatin A, an inhibitor of breast cancer resistance protein” (Bioorg Med Chem, 2008)
The source made the active and inactive calls. The rule behind the calls is not given here.

Experiments:
[1] = Antiproliferative activity against mouse tsFT210 cells after 48 hrs by WST-8 assay; format: functional, cell-based; settings: tsFT210, 48 h
In short: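 tsFT210 cells (temperature-sensitive cdc2 mutant from mouse mammary carcinoma FM3A), kept in RPMI 1640 with 10% fetal calf serum at 32 °C; exponentially growing cells exposed to compound at 32 °C for 48 h, then WST-8 added for 4 h at 37 °C; absorbance at 450 nm read to estimate cell number; IC50 reported.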

[2] = Cell cycle arrest in mouse tsFT210 cells assessed as accumulation at G1 phase at 100 uM after 18 hrs by flow cytometry; format: functional, cell-based
In short: (§1)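 Synchronous-culture assay: tsFT210 cells seeded at 1x10^5 cells/mL, preincubated 1 h at 32 °C, then incubated with compound 18 h at 32 °C; morphology checked by microscopy; DNA content by flow cytometry after staining with 50 μg/mL propidium iodide, 0.1% sodium citrate, 0.2% NP-40; nuclei/chromosomes stained with Hoechst 33258 after KCl swelling and Carnoy fixation.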

[3] = Cell cycle arrest in mouse tsFT210 cells assessed as accumulation at G2/M phase at 100 uM after 18 hrs by flow cytometry; format: functional, cell-based; in short: as §1
[4] = Inhibition of tubulin polymerization in presence of microtubule-associated proteins at 60 uM
In short: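 Tubulin containing MAPs in PME buffer (100 mM PIPES pH 6.9, 2 mM EGTA, 1 mM MgSO4) with GTP and drug in DMSO, tubulin added last; 37 °C, absorbance change at 351 nm over 10 min. Drug concentration varied across runs for delta absorbance versus concentration curves; colchicine standard curves made for each tubulin batch.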

[5] = Cytotoxicity against human H520 cells at 10 uM after 72 hrs by Cell Titer 96 Aqueous Non-Radioactive assay; format: functional; settings: NCI-H520, 72 h, read-out: Inhibition
In short: (§2)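 MCF7, NCI-H520 or PC-3 cells (RPMI-1640, 10% FBS) plated 1 × 10^4/well, 24 h at 37 °C, exposed 72 h to drug at 10 or 100 μM in DMSO or EtOH vehicle (controls usually 0.2%). Survival by MTS/PMS formazan absorbance at 490 nm, plate blank subtracted, as percent of vehicle wells; quadruplicate; etoposide or m-AMSA positive controls.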

[6] = Cytotoxicity against human H520 cells at 100 uM after 72 hrs by Cell Titer 96 Aqueous Non-Radioactive assay; format: functional; settings: NCI-H520, 72 h, read-out: Inhibition; in short: as §2
MCF7 [7] = assay: Cytotoxicity against human MCF7 cells at 10 uM after 72 hrs by Cell Titer 96 Aqueous Non-Radioactive assay; format: functional; settings: MCF7, 72 h, read-out: Inhibition; in short: as §2
MCF7 [8] = assay: Cytotoxicity against human MCF7 cells at 100 uM after 72 hrs by Cell Titer 96 Aqueous Non-Radioactive assay; format: functional; settings: MCF7, 72 h, read-out: Inhibition; in short: as §2
PC-3 [9] = assay: Cytotoxicity against human PC3 cells at 10 uM after 72 hrs by Cell Titer 96 Aqueous Non-Radioactive assay; format: functional; settings: PC-3, 72 h, read-out: Inhibition; in short: as §2
PC-3 [10] = assay: Cytotoxicity against human PC3 cells at 100 uM after 72 hrs by Cell Titer 96 Aqueous Non-Radioactive assay; format: functional; settings: PC-3, 72 h, read-out: Inhibition; in short: as §2
MCF7 [11] = assay: Cytotoxicity against human MCF7 cells after 72 hrs by Cell Titer 96 Aqueous Non-Radioactive assay; format: functional; settings: MCF7, 72 h
In short: (§3)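 MCF7, NCI-H520 and PC-3 cells in RPMI-1640 + 10% FBS, 2 mM L-glutamine, 0.1 mM non-essential amino acids; 1 × 10^4 cells/well, 24 h at 37 °C, then drug in DMSO or EtOH (<1%) for 72 h. Cells under 50% survival at 100 μM retested over further concentrations for GI50. MTS/PMS read at 490 nm, blank subtracted, versus vehicle wells; quadruplicate or more.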

PC-3 [12] = assay: Cytotoxicity against human PC3 cells after 72 hrs by Cell Titer 96 Aqueous Non-Radioactive assay; format: functional; settings: PC-3, 72 h; in short: as §3
CCRF-CEM = assay: Cytotoxicity against human CCRF-CEM cells; format: functional
[13] = Cytotoxicity against human HL60 (TB) cells; format: functional; settings: HL-60
K562 = assay: Cytotoxicity against human K562 cells; format: functional
MOLT-4 = assay: Cytotoxicity against human MOLT4 cells; format: functional
RPMI-8226 = assay: Cytotoxicity against human RPMI8226 cells; format: functional
SR = assay: Cytotoxicity against human SR cells; format: functional
HOP-92 = assay: Cytotoxicity against human HOP92 cells; format: functional
EKVX = assay: Cytotoxicity against human EKVX cells; format: functional
COLO 205 = assay: Cytotoxicity against human COLO205 cells; format: functional
OVCAR-3 = assay: Cytotoxicity against human OVCAR-3 cells; format: functional
IGROV-1 = assay: Cytotoxicity against human IGROV1 cells; format: functional
DU-145 = assay: Cytotoxicity against human DU145 cells; format: functional
LOX IMVI = assay: Cytotoxicity against human LOX IMVI cells; format: functional
[14] = Cytotoxicity against human […]; format: functional
BT-549 = assay: Cytotoxicity against human BT549 cells; format: functional
UO-31 = assay: Cytotoxicity against human UO31 cells; format: functional

Structure (SMILES): COc1ccc2c(C[C@@H]3NC(=O)[C@@H]4CCCN4C3=O)cn(CC=C(C)C)c2c1
- IC50 [1]: > 100 µM

Structure (SMILES): COc1ccc2c(C[C@@H]3NC(=O)[C@@H]4CCCN4C3=O)c(Cl)[nH]c2c1
- IC50 [1]: > 100 µM

Structure (SMILES): CC(C)=CCc1[nH]c2cc(N)ccc2c1C[C@@H]1NC(=O)[C@@H]2CCCN2C1=O
- IC50 [1]: > 100 µM

Structure (SMILES): CC(C)=CCc1[nH]c2cc([N+](=O)[O-])ccc2c1C[C@@H]1NC(=O)[C@@H]2CCCN2C1=O
- IC50 [1]: > 100 µM

Structure (SMILES): CC(C)=CCc1[nH]c2cc(N=[N+]=[N-])ccc2c1C[C@@H]1NC(=O)[C@@H]2CCCN2C1=O
- Activity [2]: Active
- Activity [3]: Active
- IC50 [1]: 60 µM

Structure (SMILES): COc1ccc2c(C[C@@H]3NC(=O)[C@@H]4CCCN4C3=O)c(Br)[nH]c2c1
- IC50 [1]: 96 µM

Structure (SMILES): CC(C)=CCc1[nH]c2ccccc2c1C[C@H]1NC(=O)[C@@H]2CCCN2C1=O
- inhibition [4]: < 2%
- percent cell survival relative to vehicle at 10 µM [5]: > 100%
- cell survival (% of vehicle control) at 100 µM [6]: 76.5%
- cell survival (% of vehicle control) at 10 µM (MCF7 [7]): > 100%
- cell survival (% of vehicle control) at 100 µM (MCF7 [8]): > 100%
- percent cell survival relative to vehicle control at 10 µM (PC-3 [9]): 97.3%
- percent cell survival at 100 µM (PC-3 [10]): 68.5%
- GI50 (MCF7 [11]): 25.9 µM
- GI50 (PC-3 [12]): 24.8 µM
- GI50 (CCRF-CEM): 22.2 µM
- GI50 [13]: 55.7 µM
- GI50 (K562): 31.8 µM
- GI50 (MOLT-4): 34.9 µM
- GI50 (RPMI-8226): 18.6 µM
- GI50 (SR): 25.4 µM
- GI50 (HOP-92): 2.94 µM
- GI50 (EKVX): 20.7 µM
- GI50 (COLO 205): 39.3 µM
- GI50 (OVCAR-3): 28.7 µM
- GI50 (IGROV-1): 32.3 µM
- GI50 (DU-145): 59.5 µM
- GI50 (LOX IMVI): 17.8 µM
- GI50 [14]: 49.6 µM
- GI50 (BT-549): 26.9 µM
- GI50 (UO-31): 45.7 µM

Structure (SMILES): CC(C)=CCc1[nH]c2cc(N=C=S)ccc2c1C[C@@H]1NC(=O)[C@@H]2CCCN2C1=O
- Activity [2]: Active
- Activity [3]: Active
- IC50 [1]: 50 µM

Structure (SMILES): COc1ccc2c(C[C@@H]3NC(=O)[C@@H]4CCCN4C3=O)cn(C)c2c1
- IC50 [1]: > 100 µM

Structure (SMILES): COc1ccc2c(C[C@@H]3NC(=O)[C@H](C(C)C)NC3=O)c[nH]c2c1
- IC50 [1]: > 100 µM

Structure (SMILES): COC(=O)/C=C/c1[nH]c2cc(OC)ccc2c1C[C@@H]1NC(=O)[C@@H]2CCCN2C1=O
- IC50 [1]: > 100 µM

Structure (SMILES): COc1ccc2c(C[C@@H]3NC(=O)[C@@H]4CCCN4C3=O)c[nH]c2c1
- IC50 [1]: > 100 µM
